Reference: PMC6139428 (Molecular Nutrition & Food Research, 2017)
“Also recorded” adds a separate entry of the source.

Tests used:
[1] = Nutrikinetics of isoflavone metabolites in serum after oral boiled soybean; assay type: in vivo, mice (C57BL/6); conditions: for serum concentration, CGJ‐treated compared with BS‐treated / bioavailability, CGJ‐treated compared to BS‐treated (unfermented soybean): OVX mice; for serum concentration, CGJ‐treated compared with BS‐treated: relative peak area; for concentration based on area‐under‐the‐curve analysis: all groups; for AUC, CGJ treatment versus BS treatment: sham group; for detection in pooled serum samples: pooled serum of sham and OVX groups after BS or CGJ, UPLC–QTOF‐MS; for bioavailability, CGJ‐treated compared to BS‐treated (unfermented soybean): abstract does not name the group; for AUC(0–24h), CGJ administered versus BS administered: OVX groups
[2] = test system: MC3T3‐E1 cells; experiment: Alkaline phosphatase; assay type: cell-based; conditions: for ALP activity: 0.1–0 5 μ M, 6 days differentiation; for osteoblastogenesis: abstract summary
Summary of the method: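 MC3T3‐E1 subclone 4 cells were kept in αMEM without L‐ascorbic acid and seeded at 2 × 10^4 cells/well. Differentiation was induced with 50 μg mL–1 L‐ascorbic acid and 10 mM β‐glycerophosphate plus test compound for 6 days. Cells were PBS‐washed and lysed in 0.2% Triton X‐100, and ALP was read with a pNPP kit. Means ± SD, n = 3, three independent experiments, tested against the control group.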

[3] = test system: MC3T3‐E1 cells; experiment: Mineralization assay; assay type: cell-based; conditions: 21‐day incubation
Summary of the method: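 MC3T3‐E1 cells were differentiated with test compound and incubated 21 days. Cells were washed, fixed in 4% formalin and stained with 2% Alizarin Red S. Bound stain was solubilized in 10% […] in 10 mM sodium phosphate and absorbance read at 562 nm. Means ± SD, n = 3, three independent experiments, tested against the control group.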

[4] = test system: RAW 264.7 cells; experiment: RANKL‐induced bone resorption activity; assay type: cell-based; conditions: abstract summary
Summary of the method: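 RAW 264.7 macrophages were grown in DMEM and seeded. Medium was replaced with RANKL‐containing differentiation medium plus test compound, then held 5 days without medium change. Bone resorption activity was measured with a commercial bone resorption assay kit. Means ± SD, n = 3, three independent experiments, tested against the control group.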

| Molecule | serum concentration, CGJ‐treated compared with BS‐treated [1] | ALP activity [2] | concentration based on area‐under‐the‐curve analysis [1] | detection in pooled serum samples [1] | also measured |
| --- | --- | --- | --- | --- | --- |
| O=C(O)c1ccc(O)cc1 [4‐hydroxybenzoic acid, 4‐Hydroxybenzoic acid] | higher in BS‐treated |  |  |  |  |
| O=C(O)/C=C/c1ccc(O)c(O)c1 [Caffeic acid] | higher in BS‐treated | stimulated ALP activity |  |  | mineralization, calcium deposition by ARS staining [3]: Extensive calcium deposition |
| O=c1c(-c2ccc(O)cc2)coc2cc(O)ccc12 [Daidzein] | significantly higher |  | high concentrations |  | AUC, CGJ treatment versus BS treatment [1]: significantly higher |
| O=c1c(-c2ccc(O)cc2)coc2cc(O[C@@H]3O[C@H](CO)[C@@H](O)[C@H](O)[C@H]3O)ccc12 [Daidzin] |  |  |  | not detected |  |
| O=C(O)[C@H]1O[C@@H](Oc2ccc3c(c2)OC[C@H](c2ccc(O)cc2)C3)[C@H](O)[C@@H](O)[C@@H]1O [Equol 7‐glucuronide] | higher concentrations | stimulated ALP activity | high concentrations |  | bioavailability, CGJ‐treated compared to BS‐treated (unfermented soybean) [1]: enhances; also recorded: higher bioavailability; osteoclast formation [4]: inhibit osteoclast formation; osteoblastogenesis [2]: promote osteoblastogenesis; mineralization, calcium deposition by ARS staining [3]: Extensive calcium deposition |
| COc1ccc(-c2coc3cc(O)ccc3c2=O)cc1 [Formononetin] | higher in BS‐treated | stimulated ALP activity |  |  |  |
| O=c1c(-c2ccc(OS(=O)(=O)O)cc2)coc2cc(O)cc(O)c12 [Genistein 4′‐sulfate] | higher concentrations | stimulated ALP activity | high concentrations |  | AUC(0–24h), CGJ administered versus BS administered [1]: significantly higher; osteoclast formation [4]: inhibit osteoclast formation; osteoblastogenesis [2]: promote osteoblastogenesis; mineralization, calcium deposition by ARS staining [3]: Extensive calcium deposition |
| O=c1c(-c2ccc(O)cc2)coc2cc(O)cc(O)c12 [Genistein] | higher concentrations; also recorded: significantly higher |  | high concentrations | detected | AUC(0–24h), CGJ administered versus BS administered [1]: significantly higher; bioavailability, CGJ‐treated compared to BS‐treated (unfermented soybean) [1]: enhances; AUC, CGJ treatment versus BS treatment [1]: significantly higher |
| O=c1c(-c2ccc(O)cc2)coc2cc(O[C@@H]3O[C@H](CO)[C@@H](O)[C@H](O)[C@H]3O)cc(O)c12 [Genistin] |  |  |  | not detected |  |
| COc1cc2c(=O)c(-c3ccc(O)cc3)coc2cc1O [Glycitein] |  |  |  | detected |  |
| Dihydrodaidzein sulfate | higher concentrations |  | high concentrations |  |  |
| Methyl caffeic acid | higher in BS‐treated |  |  |  |  |
